bCat KO growth: primary screen for growth suppressors in beta-catenin knockout HCT116 cells (colon tumor, human). HCT116 beta-catenin knockout viability, CellTiter-Glo, 60 h; active compounds read low. viability, % at 10 µM. actives 1.5% (n = 140,000);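 active means viability at or under a set limit, the compound median less 4 SD, cut at about 6% in these data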;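 further: 0% = Hyamine 1622 control at 20 µM and 100% = untreated cell control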
HUVEC inhibit: inhibitors of HUVEC proliferation, primary screen, cell-based, 384-well; CellTiter-Glo luminescence, 72 h; active compounds read low; viability, % at 10 µM (by protocol); actives 1.1% (n = 86,000);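 active means viability at or below 30%; inactive means viability above 30%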;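 further: 100% = median luminescence of DMSO-only cell control wells on each plate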
Fibroblast inh: antiproliferative effect on LL 47 fibroblasts – human, LL 47 cells, CellTiter-Glo luminescence, primary screen. AID 719, 2007. actives 1.1% (n = 85,000). viability, % at 10 µM. LL 47 human lung fibroblast viability, ATP luminescence; active compounds read low;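 active means viability at or below 50% in the single dose screen; inactive means viability above 50%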;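 further: compound exposure lasted 72 h before the ATP readout; 100% = median luminescence of untreated cell-only wells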
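material = human LL 47 lung fibroblast cells | dosing = compounds added from tenfold dosing solution, 0.1% DMSO final | timing = overnight cell rest, 72 h compound treatment at 37 °C | measured by = CellTiter-Glo luminescence measuring cellular ATP | evaluation = % viability versus median cells-only luminescence | control set = cell-only wells, no compound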
PTEN del growth: growth suppression of PTEN-null HCT116, primary screen, cell-based, CellTiter-Glo; viability, % at 10 µM; actives 1.2% (n = 140,000); HCT116 PTEN-null viability, 60 h; active compounds read low;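 active means viability at or below a set limit, 4 SD under the median of all tested compounds, cut at about 3.7% in these data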;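 further: PTEN knockout HCT116 line with beta catenin targeted HCT116 as companion control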
H69AR growth 86K: proliferation blockers of H69AR lung cancer cells, primary screen, cell-based, human, 86K library; H69AR lung tumor viability, ATP luminescence, 72 h; active compounds read low; viability, % at 10 µM; actives 6% (n = 85,000);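 active means viability at or below 40%; inactive means viability above 40%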;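 further: multidrug resistant small cell line overexpressing MRP-1 efflux transporter; 100% = mean luminescence of untreated control wells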
An asterisk follows results filed as active; . = no result shown. This is one part of a sample in which hits are shown more often than they occur.

SMILES	bCat KO growth	HUVEC inhibit	Fibroblast inh	PTEN del growth	H69AR growth 86K
COCCn1nnnc1C(C(C)C)N(Cc1ccccc1)Cc1cc2cc(OC)ccc2[nH]c1=O (configuration not stated)	57	71	89	44	4.8*
Cc1ccc2cc(C#N)c(SCc3nnc(-c4ccccc4[N+](=O)[O-])o3)nc2c1	1.4*	.	.	1.2*	.
COc1ccc(C(=O)c2c(C(F)(F)F)oc3c2C(=O)c2ccccc2C3=O)cc1OC	1.3*	4.7*	2.4*	1.9*	1.6*
CCn1cc(Cl)c(C(=O)N2N=C3/C(=C/c4cccs4)CCCC3C2c2cccs2)n1 (configuration not stated)	54	75	92	51	38*
CSc1nnc2n(-c3ccc(C)cc3)c(=O)c3c4c(sc3n12)COC(C(C)C)C4 (configuration not stated)	6	61	37*	11	36*
Cc1ccc(C(=O)N/C(=C\c2cccs2)C(=O)NCCc2c[nH]c3ccccc23)cc1	67	.	.	62	.
Cc1ccc2[nH]c(O)c(N=NC(=O)C(C)n3cnc4ccccc4c3=O)c2c1 (configuration not stated)	88	.	.	87	.
COc1ccc(-c2cc(-c3ccccc3)c(C#N)c(S(C)(=O)=O)n2)cc1	1.1*	26*	71	0.9*	3.6*
CC(C)CC(=O)OCC(=O)Nc1ccccc1Sc1ccccc1	91	.	.	88	.
CCOc1ccccc1NC(=O)c1cccc(NC(=O)c2ccco2)c1	103	58	60	98	25*
Cc1oc2c(c1C(=O)c1ccccc1)C(=O)C(=O)c1ccccc1-2	1.2*	3.1*	2.1*	1.5*	1.4*
CC(NC(=O)CCl)c1ccc(Cl)c(Cl)c1 (configuration not stated)	2.9*	.	.	3.8*	.
COc1ccccc1NS(=O)(=O)c1ccc(NC(=O)c2nc3nc(C)cc(C(F)F)n3n2)cc1	82	86	90	93	97
COc1ccc(N=C(NN)c2ccc3ccccc3n2)cc1	44	.	.	55	.
Cc1ccccc1C(=O)NC1CCN(CC(=O)Nc2nccs2)CC1	97	98	94	110	16*
O=C(COC(=O)c1c2c(nc3ccccc13)CCCC2)Nc1ccc2c(c1)OCO2	37	68	103	24	36*
NC(=O)C1CCN(c2nc(C3CC3)nc3c2nnn3Cc2ccccc2)CC1	102	93	94	110	78
C[C@@H](NC(=O)c1coc(=O)c(Br)c1)c1ccccc1	86	83	54	81	3.7*
CCCCCCn1c(COc2ccccc2F)nnc1SCC(=O)N1c2ccccc2NC(=O)C1(C)C	1.2*	67	84	1.1*	0.8*
CC(NC(=O)N(Cc1ccccc1)Cc1ccc2c(c1)OCO2)(C(F)(F)F)C(F)(F)F	95	102	95	88	74
O=C(/C=C/c1ccc([N+](=O)[O-])cc1)c1cccnc1	1.4*	.	.	1.6*	.
CCOc1ccc(-n2cc(C(=O)N3CCCCCC3)c3cc(OC)c(OC)cc3c2=O)cc1	88	.	.	91	.
COc1cc(C(=O)OCC(=O)c2cc(C)n(C)c2C)cc(NC(=O)c2ccco2)c1OC	87	27*	84	88	11*
Clc1ccc(-c2csc(N3CCN(c4ccccc4)CC3)n2)cc1	107	75	104	103	40*
CCOc1cc(CNc2ccc(O)cc2)ccc1OCc1ccc(Cl)cc1Cl	62	.	.	49	.
SMILES	bCat KO growth	HUVEC inhibit	Fibroblast inh	PTEN del growth	H69AR growth 86K
O=c1oc2ccccc2c2c1C(c1ccc(Cl)cc1)Nc1ccc3ccccc3c1-2 (configuration not stated)	73	.	.	76	.
CN(C)C/C(Cl)=C(\Cl)c1ccccc1	93	97	99	94	12*
O=C1/C(=C/c2cccnc2)Oc2cc(OS(=O)(=O)c3ccc(Cl)cc3)ccc21	88	91	98	89	87
CC(C)NC(=O)CSCc1c(F)cccc1Cl	93	106	105	91	95
C[C@]12CC[C@@H]3c4ccc(O)cc4CC[C@H]3[C@@H]1CCC2=O	78	78	93	75	81
CC(C)(C)c1nn(-c2ccccc2)c2[nH]c(=O)c(CNCc3ccc4c(c3)OCO4)cc12	13	4.6*	63	11	1.1*
Cc1nnc(SCC(=O)NNC(=O)CC#N)[nH]c1=O	92	.	.	103	.
c1ccc(-c2nc(NCC3CCCO3)c3ccccc3n2)nc1 (configuration not stated)	6.0*	.	.	6	.
C=CC(=O)N1c2ccccc2Sc2ccc(NC(=O)OCC)cc21	73	46	68	78	26*
O=C(Nc1ccc(Cl)c(-c2nc3ccccc3[nH]2)c1)c1ccc2c(c1)OCO2	77	.	.	63	.
COc1cccc(C2CC(c3cccs3)=NN2C(=O)CSC2=NN3CCCC(=O)N=C3S2)c1OC (configuration not stated)	88	95	95	83	80
COc1ccc(OC)c2sc(NC(=O)c3ccc(S(=O)(=O)N(C)C)cc3)nc12	88	64	88	91	21*
CCCCn1c(/N=C/c2c[nH]c3ccccc23)nc2ccccc21	32	60	83	49	1.9*
COc1ccc(-c2cc(C(F)(F)F)nc(SCC(=O)NCc3cccs3)n2)cc1OC	87	.	.	82	.
COc1cc(OC)cc(-c2n[nH]c(=S)n2-c2cc(OC)ccc2OC)c1	88	101	96	93	24*
CCCCC(=O)N/N=C/c1ccc(N2CCOCC2)c([N+](=O)[O-])c1	94	.	.	94	.
COc1ccccc1Nc1nc(-c2sc(NC(=O)c3ccco3)nc2C)cs1	47	.	.	56	.
CCOC(=O)N1C=CC(C)=C[C@@H]2[C@@H](N3C(=O)c4ccccc4C3=O)C(=O)N21	100	.	.	99	.
Oc1ccc(CNc2ccc(F)cc2)c2cccnc12	12	77	85	10	55
CC1CCCC(NC(=O)C2CCN(S(=O)(=O)N3CCCCCC3)CC2)C1C (configuration not stated)	80	.	.	89	.
Cc1ccc(N(CC(O)COCc2ccco2)S(=O)(=O)c2ccc(C)cc2)cc1 (configuration not stated)	74	84	99	78	87
CC(C)C(=O)Nc1ccc(-c2csc(-c3ccccc3)n2)cc1	102	.	.	96	.
COc1ccc(-n2ncc3c(NCc4ccc5c(c4)OCO5)ncnc32)cc1	88	66	68	86	6.2*
O=C(N/N=C/c1ccco1)c1cc(-c2ccc3ccccc3c2)n[nH]1	48	3.7*	76	27	1.8*
CCN(CC(O)Cn1c2ccccc2c2ccccc21)S(=O)(=O)c1ccc(F)cc1 (configuration not stated)	75	81	95	79	18*
